High-throughput results: PubChem, Sanford-Burnham Center for Chemical Genomics
In the library only some 1.9% were active in any assay of this set; here they are far more common.
FAS-TE inh = FAS thioesterase domain inhibitors, primary screen, biochemical, fluorescence intensity, uHTS; recombinant FAS-TE, OMFH fluorogenic substrate, fluorescence endpoint; inhibition, % at 15 µM; Fatty acid synthase (Homo sapiens), P49327; hit rate 0.67% among 360,000;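 active = compounds whose normalised, plate-corrected inhibition of enzyme fluorescence in the single-dose primary screen is 50% or more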;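 also: 0% = DMSO with enzyme and 100% = substrate without enzyme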
SUMO1-SIM PPI = modulators of SUMO1 protein-protein interactions, primary screen, biochemical, uHTS; Small ubiquitin-related modifier 1 (Homo sapiens), P63165; SUMO1 binding to a labelled peptide, TR-FRET, 1 h; inhibition, % at 20 µM; hit rate 0.33% among 360,000; AID 602429, 2012; in the data active = inhibition above about 37%
Target sequence (P63165 whole entry, looked up): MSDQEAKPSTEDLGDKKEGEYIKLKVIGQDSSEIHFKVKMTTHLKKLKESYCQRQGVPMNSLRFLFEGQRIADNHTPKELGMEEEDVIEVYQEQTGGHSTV
Scp-1 inhibitor = Scp-1 phosphatase inhibitors, primary screen, biochemical, colorimetric, uHTS. inhibition, % at 20 µM. hit rate 0.88% among 340,000. Carboxy-terminal domain RNA polymerase II polypeptide A small phosphatase 1 (Homo …. Recombinant Scp1, phosphopeptide, malachite green phosphate absorbance. AID 493091, 2011;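 active = inhibition above about 50% at 20 µM, limit read from the data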;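 also: plate controls were DMSO wells with enzyme for no effect and wells lacking enzyme for full effect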
Target sequence (Q9GZU7 76-261 limits assumed): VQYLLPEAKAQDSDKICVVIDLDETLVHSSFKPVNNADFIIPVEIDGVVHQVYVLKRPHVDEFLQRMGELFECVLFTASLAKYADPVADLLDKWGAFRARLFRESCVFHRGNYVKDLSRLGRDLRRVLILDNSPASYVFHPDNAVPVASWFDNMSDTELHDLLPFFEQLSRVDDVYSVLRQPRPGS
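Test system: SCP-1 phosphatase catalytic domain, residues 76-261 | Compound dosing: One concentration, 20 µM, with 1.0% DMSO | Schedule: 45 min room-temperature reaction, 5 min colour, 30 min stabiliser | Detection: Absorbance at 630 nm | Read-out basis: % inhibition of SCP-1 phosphate liberation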
STEP block = STEP phosphatase inhibitors, primary screen, biochemical, fluorescence intensity, uHTS; recombinant STEP, OMFP fluorogenic substrate; inhibition, % at 20 µM; hit rate 0.25% among 360,000; Tyrosine-protein phosphatase non-receptor type 5 (Homo sapiens), P54829;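 active = inhibition at 20 µM, scaled per plate between control wells, above about 37%, limit read from the data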;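 also: 0% = DMSO with enzyme and substrate and 100% = substrate only without enzyme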
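Assay system: isolated STEP enzyme / Timing: 20 min at room temperature, dark / Doses: 20 µM, 1% DMSO / Technique: fluorescence intensity, excitation 480 nm, emission 540 nm / Reagent: fluorogenic phosphatase substrate OMFP at 25 µM final / Measure: percent inhibition scaled to no-enzyme and uninhibited-enzyme controls, plate-pattern corrected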
LMPTP inh = LMPTP phosphatase inhibitors, primary screen, biochemical, fluorescence intensity, uHTS. inhibition, % at 20 µM. hit rate 0.22% among 360,000. recombinant LMPTP-A, OMFP fluorogenic substrate. Low molecular weight phosphotyrosine protein phosphatase (Homo sapiens), P24666;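 active = compounds that cut the enzyme signal by at least half of the control window in the single-dose screen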;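 also: plate controls were DMSO wells with enzyme plus substrate for no effect and substrate without enzyme for full effect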
Target sequence (P24666 whole entry, looked up): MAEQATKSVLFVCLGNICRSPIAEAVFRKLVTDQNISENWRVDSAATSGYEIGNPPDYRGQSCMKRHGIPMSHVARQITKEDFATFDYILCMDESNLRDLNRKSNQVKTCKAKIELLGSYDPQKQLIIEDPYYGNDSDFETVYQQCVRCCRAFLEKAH
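Test system: LMPTP-A phosphatase enzyme. Amount: LMPTP-A at 0.625 nM final in the reaction. Reagent: OMFP substrate, 400 µM final. Times: 50 min at room temperature. Signal: endpoint fluorescence intensity from OMFP dephosphorylation. Read-out basis: % inhibition. Benchmarks: no-enzyme and uninhibited controls.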
FAS-TE conf = FAS thioesterase domain inhibitors, confirmation, biochemical, fluorescence intensity, single concentration. inhibition, % at 15 µM. hit rate 45% among 2,300. shares compounds with FAS-TE inh. recombinant FAS-TE, OMFH fluorogenic substrate;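 active = compounds inhibiting the enzyme by at least 50% at 15 µM in any one of the replicates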;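 also: 0% = enzyme with DMSO only and 100% = wells lacking enzyme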
* hit, by the source's call; . = no result shown.

SMILES	FAS-TE inh	SUMO1-SIM PPI	Scp-1 inhibitor	STEP block	LMPTP inh	FAS-TE conf
O=C(Nc1ccc(N2CCOCC2)cc1)c1csc([C@H]2C[C@H](O)[C@@H](CO)O2)n1	-4.1	23.8	.	1.7	-1.9	.
COc1ccc(OC)c(CN2C(=O)CSCC2(C)C(=O)Nc2c(C)cccc2C)c1 (configuration not stated)	.	1.1	.	.	-1.3	.
CCN1CCN(c2ccc(S(=O)(=O)N3CCOCC3)cc2NC(=O)c2ccc(Cl)s2)CC1	-2.5	-34.9	-5.7	-1.2	-9.5	.
O=C(NCc1ccc2c(c1)OCO2)c1ccc(C2SCC(=O)N2Cc2ccco2)cc1 (configuration not stated)	59.1*	6.9	17.1	5.9	3.3	50.3*
CCOC(=O)CC1(C)Oc2cc(Cl)ccc2N1S(=O)(=O)c1ccc(C)cc1 (configuration not stated)	.	2.1	.	.	2.0	.
CCOC(=O)C1(CCOc2ccccc2)CCN(Cc2ccc(O)c(OCC)c2)CC1	-4.6	-5.2	-2.8	0.5	1.4	.
Cc1nn(-c2ccccc2)c(N2CCCC2)c1/C=N/NC(=O)c1cc(-c2cccs2)nc2ccccc12	80.4*	2.9	0.5	-2.0	1.5	12.6
OC(c1ccc(F)cc1)c1nc(-c2cc3ccccc3o2)cs1 (configuration not stated)	35.9	-7.6	.	0.4	3.1	.
COc1ccc(C2=NN(C(=O)CSc3nc(=O)n4cc(C)ccc4n3)C(c3ccc(C)cc3)C2)cc1 (configuration not stated)	69.4*	-114.9	-0.1	1.4	5.1	40.2*
CNC(=O)NC(=O)C(OC(=O)Cc1cccc(C(F)(F)F)c1)c1ccccc1 (configuration not stated)	9.8	4.5	5.9	-3.3	2.1	.
O=C1CSC(c2nn(-c3ccccc3)cc2-c2cc3ccccc3oc2=O)N1Cc1ccco1 (configuration not stated)	17.7	1.6	-8.9	3.4	-0.6	.
CCS(=O)(=O)c1ccc2oc(Nc3ccc(C(C)(C)C)cc3)nc2c1	75.6*	1.3	-2.9	-2.8	1.6	51.8*
Cc1cc(C)n(C(=O)/C(C#N)=N/Nc2cc(Cl)cc(Cl)c2)n1	52.8*	-9.3	-14.2	-1.6	2.1	25.3
O=[N+]([O-])c1cc(S(=O)(=O)Nc2cccc(C(F)(F)F)c2)ccc1-n1nnc2ccccc21	65.7*	-17.4	-4.4	2.4	3.4	79.6*
CCCNC(=O)N(C)C[C@H]1Oc2ncc(C#CCc3ccccc3)cc2C(=O)N([C@H](C)CO)C[C@H]1C	-4.1	2.9	.	-1.9	-1.8	.
O=C(Nc1ccc(C(=O)N2CCCC2)cc1)c1cc(F)c(F)cc1Cl	-7.8	-0.2	.	-2.3	-0.8	.
CCN(CC)S(=O)(=O)c1ccc(-n2cnc3cc(C)c(C)cc32)nc1	57.0*	2.5	0.1	-0.1	1.2	60.7*
CC(C)CCNC(=O)[C@@H](Cc1ccccc1)NC(=O)CC[C@H]1O[C@@H](n2ccc(=O)[nH]c2=O)[C@H](O)[C@@H]1O	-0.4	3.0	.	1.0	-1.3	.
COc1ccc(S(=O)(=O)N2CC(=O)Nc3ccccc32)cc1	-5.5	6.2	17.1	-5.5	-1.9	.
O=c1oc2cc(O)c(Cl)cc2c2ccccc12	-8.7	3.8	-3.9	-2.1	-34.0	.
CC1=CC(=C(C#N)C#N)c2ccccc2N1C	61.1*	-8.2	-6.5	0.6	0.5	24.7
Cc1ccccc1COC(=O)CN1C(=O)NC2(CCCC2)C1=O	-4.0	10.2	-8.9	-0.5	-1.2	.
COc1ccc(-c2nn(-c3ccccc3)cc2/C=N/NC(=O)c2cccc(S(=O)(=O)Nc3ccccc3Cl)c2)cc1	58.7*	14.7	-10.7	-5.9	4.5	16.0
Cc1cc(C(C)(C)C)cc(C)c1COC(=O)CN1C(=O)NC2(CCCC2)C1=O	52.3*	5.4	-2.7	-2.7	-2.7	55.6*
CCN(C(=O)COC(=O)c1ccccc1Nc1ccccc1)c1c(N)n(Cc2ccccc2)c(=O)[nH]c1=O	77.4*	-0.1	-4.8	0.9	2.9	4.2
SMILES	FAS-TE inh	SUMO1-SIM PPI	Scp-1 inhibitor	STEP block	LMPTP inh	FAS-TE conf
C[N+]1(C2CCC3CCC2C3O)CCCC1 (configuration not stated)	-9.4	5.9	5.5	-2.1	-1.7	.
CCOc1ccccc1N(CC(=O)NC1CCCCC1)C(=O)c1nsc(Cl)c1Cl	50.5*	-10.5	-10.4	-0.7	-0.9	17.7
Cc1nn(-c2ccccc2)c(N2CCCC2)c1/C=N/NC(=O)c1cc(-c2ccccn2)nc2ccccc12	77.0*	2.2	-4.6	0.0	1.5	26.0
O=C1C2C(c3ccccc3)(C(=O)N1c1ccc(Cl)cc1)C2(c1ccccc1)c1ccccc1 (configuration not stated)	59.7*	-0.9	-9.7	0.6	0.4	26.6
O=C(COc1cc([N+](=O)[O-])cc2cccnc12)NCCC1=CCCCC1	82.6*	-32.6	-0.8	1.7	0.4	87.0*
Cn1c(-c2ccc(F)cc2)cnc1NCc1cccc([N+](=O)[O-])c1	76.3*	-12.3	0.4	-3.2	-1.7	78.3*
CCOC(=O)C1=C(C)N=c2s/c(=C/c3ccccc3)c(=O)n2C1c1ccc(OC)c(OC)c1 (configuration not stated)	22.8	-14.9	-2.0	5.5	1.3	.
CCN(C)C1CN(Cc2cn(Cc3cccc(C(F)(F)F)c3)nn2)S(=O)(=O)C1 (configuration not stated)	-11.0	-1.5	.	.	-1.7	.
COc1ccc(OC)c(CC(=O)Nc2ccc3c(c2)c(=O)n(C)n3Cc2cccc(C(F)(F)F)c2)c1	4.8	5.5	.	11.7	1.1	.
Cc1ccc(S(=O)(=O)N2CCN(C(C)C(=O)Nc3ccccc3-c3ccccc3)CC2)cc1 (configuration not stated)	22.6	-1.3	-2.3	3.3	1.7	.
COC(=O)c1ccc(COc2cc([N+](=O)[O-])cc3cccnc23)o1	54.6*	-18.2	-0.7	1.0	3.1	56.8*
CCOc1cc2c(C#N)c(N3CCOCC3)nc(N)c2c(N)n1	-0.5	11.9	11.5	1.4	8.8	.
N#C/C(=C\c1c(N2CCN(Cc3ccccc3)CC2)nc2ccccn2c1=O)S(=O)(=O)c1ccccc1	56.1*	-13.4	4.0	0.4	4.4	12.9
C/C(=N\Nc1ccccn1)c1ccc(S(=O)(=O)NCc2ccco2)cc1	53.7*	-0.6	-2.4	2.7	0.0	40.2*
Cc1nc(SCC#N)c2c3c(sc2n1)CCC3	-1.1	-3.1	-7.1	2.1	-3.3	.
